Measurements: ChEMBL document CHEMBL4334465, “SAR Studies on Aromatic Acylhydrazone-Based Inhibitors of Fungal Sphingolipid Synthesis as Next-Generation Antifungal Agents” (J Med Chem, 2019)
Converted amounts (≈) assume the structure as drawn. The source made the active and inactive calls. No cut-off for these calls is given here.

Columns and labels:
[1] = Selectivity index, ratio of LD50 for human HepG2 cells to MIC80 for Cryptococcus neoformans H99; format: toxicity; conditions: read-out: Selectivity Index
In short: (§1)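 SI = LD₅₀/MIC₈₀. Cytotoxicity: A549 or HepG2 cells (DMEM, 10% FBS, passage 7, 10⁵ cells/well) adhered 14 h, then exposed to 0.03–128 μg/mL for 24 or 48 h at 37°C, 5% CO₂; MTT 4 h, formazan dissolved in DMSO, read at 570 nm. MIC₈₀ against C. neoformans from broth microdilution in HEPES-buffered YNB, pH 7.0.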

[2] = Selectivity index, ratio of LD50 for human A549 cells to MIC80 for Cryptococcus neoformans H99; format: toxicity; conditions: read-out: Selectivity Index; in short: as §1
A549 = assay: Cytotoxicity against human A549 cells after 24 to 48 hrs by MTT assay; format: functional; conditions: read-out: LD50 (the source's name)
In short: (§2)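 A549 and HepG2 kept in DMEM with 10% FBS and 1% pen-strep. At passage 7, seeded at 10⁵ cells/well and allowed to adhere 14 h. Compound added at 0.03–128 μg/mL, untreated wells as controls. Incubation 37°C, 5% CO₂ for 24 or 48 h. MTT (5 mg/mL in PBS) added for 4 h, formazan dissolved in DMSO, OD570.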

Cryptococcus neoformans [3] = assay: Fungicidal activity against Cryptococcus neoformans H99 measured after 12 hrs by time-kill assay; format: functional, var grubii H99
In short: (§3)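 Overnight C. neoformans washed in PBS and resuspended in HEPES-buffered YNB, pH 7.4. 2 × 10⁴ cells exposed to a range of drug concentrations in 10 mL with 0.5% DMSO final, at 37°C, 5% CO₂, shaking at 200 rpm. Aliquots sampled over 96 h, diluted and plated on YPD; CFU counted after 48 h at 30°C.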

Cryptococcus neoformans [4] = assay: Antifungal activity against Cryptococcus neoformans H99 measured after 24 to 72 hrs; format: functional; conditions: var grubii H99
In short: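 Modified CLSI broth microdilution with inoculum per M27A3. Compounds were serially diluted 32 to 0.03 μg/mL. Media: C. neoformans in HEPES-buffered YNB without amino acids (pH 7.0, 2% glucose); Candida strains in YNB without ammonium sulfate or amino acids plus 1% asparagine (pH 7.0, 2% glucose); A. fumigatus in RPMI (pH 7.0, 2% glucose).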

HepG2 = assay: Cytotoxicity against human HepG2 cells after 24 to 48 hrs by MTT assay; format: functional; conditions: read-out: LD50 (the source's name); in short: as §2
Cryptococcus neoformans [5] = assay: Fungicidal activity against Cryptococcus neoformans H99 measured after 72 hrs by time-kill assay; format: functional, var grubii H99; in short: as §3
Cryptococcus neoformans [6] = assay: Fungicidal activity against Cryptococcus neoformans H99 measured after 6 hrs by time-kill assay; format: functional, var grubii H99; in short: as §3
Cryptococcus neoformans [7] = assay: Fungicidal activity against Cryptococcus neoformans H99 measured after 96 hrs by time-kill assay; format: functional, var grubii H99; in short: as §3
Cryptococcus neoformans [8] = assay: Fungistatic activity against Cryptococcus neoformans H99 by time-kill assay; format: functional, organism-based; conditions: var grubii H99; in short: as §3

SMILES	selectivity ratio [1]	selectivity ratio [2]	CC50 (A549)	MFC100 (Cryptococcus neoformans [3])	MIC80 (Cryptococcus neoformans [4])	CC50 (HepG2)	MFC100 (Cryptococcus neoformans [5])	MFC100 (Cryptococcus neoformans [6])	MFC100 (Cryptococcus neoformans [7])	Activity (Cryptococcus neoformans [8])
O=C(N/N=C/c1cc(Br)ccc1O)c1ccc(OC(F)(F)F)cc1	267	66.6	4 µg/mL (≈ 9.92 µM)	1 µg/mL (≈ 2.48 µM)	0.06 µg/mL (≈ 0.149 µM)	16 µg/mL (≈ 39.7 µM)				
O=C(N/N=C/c1cc(Br)ccc1O)c1ccc(OC(F)(F)F)cc1F	16	128	64 µg/mL (≈ 152 µM)		0.5 µg/mL (≈ 1.19 µM)	8 µg/mL (≈ 19 µM)	0.5 µg/mL (≈ 1.19 µM)			
O=C(N/N=C/c1cc(OC(F)(F)F)ccc1O)c1ccc(Br)cc1	256	64	16 µg/mL (≈ 39.7 µM)		0.25 µg/mL (≈ 0.62 µM)	64 µg/mL (≈ 159 µM)	1 µg/mL (≈ 2.48 µM)			
O=C(N/N=C/c1ccc(Br)cc1O)c1cc(Br)ccc1Br	133	267	32 µg/mL (≈ 67.1 µM)		0.12 µg/mL (≈ 0.252 µM)	16 µg/mL (≈ 33.5 µM)		0.25 µg/mL (≈ 0.524 µM)		
O=C(N/N=C/c1ccc(Br)cc1O)c1ccc(Br)cc1	533	267	16 µg/mL (≈ 40.2 µM)		0.06 µg/mL (≈ 0.151 µM)	32 µg/mL (≈ 80.4 µM)			0.25 µg/mL (≈ 0.628 µM)	
O=C(N/N=C/c1cc(Cl)ccc1O)c1cc(Br)cc(Br)c1	133	133	16 µg/mL (≈ 37 µM)	1 µg/mL (≈ 2.31 µM)	0.12 µg/mL (≈ 0.277 µM)	16 µg/mL (≈ 37 µM)				
O=C(N/N=C/c1ccc(Br)cc1O)c1ccc(Br)c(Br)c1	66.6	33.3	4 µg/mL (≈ 8.39 µM)		0.12 µg/mL (≈ 0.252 µM)	8 µg/mL (≈ 16.8 µM)	0.5 µg/mL (≈ 1.05 µM)			
O=C(N/N=C/c1cc(Br)cc(Br)c1O)c1cccc(OC(F)F)c1	133	133	16 µg/mL (≈ 34.5 µM)		0.12 µg/mL (≈ 0.259 µM)	16 µg/mL (≈ 34.5 µM)			0.25 µg/mL (≈ 0.539 µM)	
O=C(N/N=C/c1cc(Br)cc(Br)c1O)c1ccc(C(F)(F)F)cc1		33.3	4 µg/mL (≈ 8.58 µM)	1 µg/mL (≈ 2.15 µM)	0.12 µg/mL (≈ 0.257 µM)	8 µg/mL (≈ 17.2 µM)				
O=C(N/N=C/c1cc(F)ccc1O)c1ccc(Br)cc1	16	8	8 µg/mL (≈ 23.7 µM)		1 µg/mL (≈ 2.97 µM)	16 µg/mL (≈ 47.5 µM)			4 µg/mL (≈ 11.9 µM)	
O=C(N/N=C/c1cc(Br)cc(Br)c1O)c1ccc(OC(F)F)cc1	133	133	16 µg/mL (≈ 34.5 µM)		0.12 µg/mL (≈ 0.259 µM)	16 µg/mL (≈ 34.5 µM)		1 µg/mL (≈ 2.15 µM)		
O=C(N/N=C/c1cc(F)ccc1O)c1ccc(Br)cc1Br	16	16	16 µg/mL (≈ 38.5 µM)		1 µg/mL (≈ 2.4 µM)	16 µg/mL (≈ 38.5 µM)			2 µg/mL (≈ 4.81 µM)	
O=C(N/N=C/c1cc(Br)cc(Br)c1O)c1ccc(OC(F)(F)F)cc1	32	128	64 µg/mL (≈ 133 µM)		0.5 µg/mL (≈ 1.04 µM)	16 µg/mL (≈ 33.2 µM)	4 µg/mL (≈ 8.3 µM)			
O=C(N/N=C/c1cc(Br)ccc1O)c1cc(Br)cc(Br)c1	267	267	16 µg/mL (≈ 33.5 µM)		0.06 µg/mL (≈ 0.126 µM)	16 µg/mL (≈ 33.5 µM)				Active
